Assay results taken from ChEMBL document CHEMBL1152489, “Synthesis and biological evaluation of a novel series of 1,5-benzothiazepine derivatives as potential antimicrobial agents” (2009).
Activity calls are given as the source filed them. The calls are words filed in the database; no cut-off is given here.

Columns and labels:
Candida albicans [1] = assay: Antifungal activity against Candida albicans ATCC 10231 at 200 ug/disk after 24 hrs by disk diffusion method; type: functional; conditions: for zone of inhibition at 200 µg/disc: ATCC 10231, 24 h, read-out: IZ
Outline: (§1)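 Disk diffusion on media seeded with the organism. Sterile paper discs (6 mm) carried test compound dissolved in DMSO at 12.5, 50, 100 or 200 µg/disc. DMSO-only discs served as controls. Plates were incubated 24 h at 37 °C. The read-out is the growth-inhibition zone diameter in mm, averaged over three trials (±1 mm).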

[2] = tested on: Staphylococcus epidermidis; assay: Antibacterial activity against Staphylococcus epidermidis ATCC 26069 at 50 ug/disk after 24 hrs by disk diffusion method; type: functional; conditions: for zone of inhibition at 50 µg/disc: ATCC 26069, 24 h, read-out: IZ; outline: as §1
Escherichia coli [3] = assay: Antibacterial activity against Escherichia coli ATCC 44752 at 200 ug/disk after 24 hrs by disk diffusion method; type: functional, organism-based; outline: as §1
Staphylococcus aureus [4] = assay: Antibacterial activity against Staphylococcus aureus ATCC 25923 at 100 ug/disk after 24 hrs by disk diffusion method; type: functional; conditions: for zone of inhibition at 100 µg/disc: ATCC 25923, 24 h, read-out: IZ; outline: as §1
[5] = tested on: Staphylococcus epidermidis; assay: Antibacterial activity against Staphylococcus epidermidis ATCC 26069 at 200 ug/disk after 24 hrs by disk diffusion method; type: functional; conditions: for zone of inhibition at 200 µg/disc: ATCC 26069, 24 h, read-out: IZ; outline: as §1
[6] = tested on: Staphylococcus epidermidis; assay: Antibacterial activity against Staphylococcus epidermidis ATCC 26069 at 100 ug/disk after 24 hrs by disk diffusion method; type: functional; conditions: for zone of inhibition at 100 µg/disc: ATCC 26069, 24 h, read-out: IZ; outline: as §1
Escherichia coli [7] = assay: Antibacterial activity against Escherichia coli ATCC 44752 at 50 ug/disk after 24 hrs by disk diffusion method; type: functional, organism-based; outline: as §1
Staphylococcus aureus [8] = assay: Antibacterial activity against Staphylococcus aureus ATCC 25923 at 200 ug/disk after 24 hrs by disk diffusion method; type: functional; conditions: for zone of inhibition at 200 µg/disc: ATCC 25923, 24 h, read-out: IZ; outline: as §1
Staphylococcus aureus [9] = assay: Antibacterial activity against Staphylococcus aureus ATCC 25923 at 50 ug/disk after 24 hrs by disk diffusion method; type: functional; conditions: for zone of inhibition at 50 µg/disc: ATCC 25923, 24 h, read-out: IZ; outline: as §1
Escherichia coli [10] = assay: Antibacterial activity against Escherichia coli ATCC 44752 at 100 ug/disk after 24 hrs by disk diffusion method; type: functional, organism-based; outline: as §1
Candida albicans [11] = assay: Antifungal activity against Candida albicans ATCC 10231 at 100 ug/disk after 24 hrs by disk diffusion method; type: functional; conditions: for zone of inhibition at 100 µg/disc: ATCC 10231, 24 h, read-out: IZ; outline: as §1
Candida albicans [12] = assay: Antifungal activity against Candida albicans ATCC 10231 at 50 ug/disk after 24 hrs by disk diffusion method; type: functional; conditions: for zone of inhibition at 50 µg/disc: ATCC 10231, 24 h, read-out: IZ; outline: as §1

Row | SMILES | inhibition zone (IZ) [2] | inhibition zone (IZ) (Escherichia coli [3]) | inhibition zone (IZ) (Escherichia coli [7]) | inhibition zone (IZ) (Escherichia coli [10]) | inhibition zone (IZ) (Candida albicans [12]) | zone of inhibition at 200 µg/disc (Candida albicans [1]) [mm] | zone of inhibition at 50 µg/disc [2] [mm] | zone of inhibition at 100 µg/disc (Staphylococcus aureus [4]) [mm] | zone of inhibition at 200 µg/disc [5] [mm] | zone of inhibition at 100 µg/disc [6] [mm] | zone of inhibition at 200 µg/disc (Staphylococcus aureus [8]) [mm] | zone of inhibition at 50 µg/disc (Staphylococcus aureus [9]) [mm] | zone of inhibition at 100 µg/disc (Candida albicans [11]) [mm] | zone of inhibition at 50 µg/disc (Candida albicans [12]) [mm] | other results
1 | CCOC(=O)C1=C(C)Nc2ccccc2SC1c1ccc(C)cc1 (stereo unspecified) | inactive | inactive | inactive | inactive | inactive | – | – | – | – | – | – | – | – | – | inhibition zone (IZ) (Candida albicans [1]): inactive; inhibition zone (IZ) (Staphylococcus aureus [4]): inactive; inhibition zone (IZ) [5]: inactive; inhibition zone (IZ) [6]: inactive; inhibition zone (IZ) (Staphylococcus aureus [8]): inactive; inhibition zone (IZ) (Staphylococcus aureus [9]): inactive; inhibition zone (IZ) (Candida albicans [11]): inactive
2 | CC(=O)C1=C(C)Nc2ccccc2SC1c1ccccc1Cl (stereo unspecified) | – | inactive | inactive | inactive | – | 15 | 7.5 | 8 | 9 | 7.5 | 9 | 8 | 15 | 12 | –
3 | CC(=O)C1=C(C)Nc2cc(Cl)ccc2SC1c1ccc(Cl)cc1Cl (stereo unspecified) | inactive | inactive | inactive | inactive | inactive | – | – | 7 | – | – | 10 | – | – | – | inhibition zone (IZ) (Candida albicans [1]): inactive; inhibition zone (IZ) [5]: inactive; inhibition zone (IZ) [6]: inactive; inhibition zone (IZ) (Staphylococcus aureus [9]): inactive; inhibition zone (IZ) (Candida albicans [11]): inactive
4 | CC(=O)C1=C(C)Nc2cc(Cl)ccc2SC1c1ccccc1 (stereo unspecified) | – | inactive | inactive | inactive | – | 13 | 7 | 7 | 11 | 8 | 10 | 7 | 9 | 7 | –
5 | CC(=O)C1=C(C)Nc2cc(Cl)ccc2SC1c1ccc(F)cc1 (stereo unspecified) | – | inactive | inactive | inactive | – | 10 | 7 | 9 | 8 | 8 | 9 | 8 | 9 | 8 | –
6 | CC(=O)C1=C(C)Nc2cc(Cl)ccc2SC1c1ccc([N+](=O)[O-])cc1 (stereo unspecified) | – | inactive | inactive | inactive | – | 14 | 10 | 7 | 11 | 11 | 11 | 7 | 11 | 9 | –
7 | COc1ccc(C2Sc3ccccc3NC(C)=C2C(C)=O)cc1 (stereo unspecified) | inactive | inactive | inactive | inactive | – | 11 | – | 7 | 10 | 7 | 10 | 6.5 | 9 | 8 | –
8 | CCOC(=O)C1=C(C)Nc2ccccc2SC1c1ccc([N+](=O)[O-])cc1 (stereo unspecified) | inactive | inactive | inactive | inactive | inactive | 7 | – | 6.5 | – | – | 7 | – | 6.5 | – | inhibition zone (IZ) [5]: inactive; inhibition zone (IZ) [6]: inactive; inhibition zone (IZ) (Staphylococcus aureus [9]): inactive
9 | CC(=O)C1=C(C)Nc2ccccc2SC1c1ccc(C)cc1 (stereo unspecified) | – | inactive | inactive | inactive | – | 23 | 7 | 9 | 7 | 7 | 10 | 7 | 16 | 16 | –
10 | CC(=O)C1=C(C)Nc2ccccc2SC1c1ccc(Cl)cc1Cl (stereo unspecified) | – | inactive | inactive | inactive | – | 14 | 7 | 7 | 11 | 8 | 10 | 7 | 10 | 9 | –
11 | CC(=O)C1=C(C)Nc2ccccc2SC1c1ccccc1 (stereo unspecified) | inactive | inactive | inactive | inactive | inactive | 10 | – | 8 | 10 | 7 | 11 | 6.5 | 7 | – | –
12 | CC(=O)C1=C(C)Nc2cc(Cl)ccc2SC1c1ccc(Cl)cc1 (stereo unspecified) | – | inactive | inactive | inactive | – | 13 | 7 | 7.5 | 10 | 7.5 | 10 | 7 | 11 | 10 | –
13 | CC(=O)C1=C(C)Nc2ccccc2SC1c1ccc([N+](=O)[O-])cc1 (stereo unspecified) | – | inactive | inactive | inactive | – | 20 | 10 | 12 | 13 | 12 | 13 | 10 | 18 | 16 | –
14 | CC(=O)C1=C(C)Nc2ccccc2SC1c1ccc(O)cc1 (stereo unspecified) | – | inactive | inactive | inactive | – | 17 | 11 | 9.5 | 12 | 11 | 10 | 7 | 17 | 15 | –
15 | CC(=O)C1=C(C)Nc2ccccc2SC1c1ccc(F)cc1 (stereo unspecified) | – | inactive | inactive | inactive | – | 20 | 10 | 9 | 11 | 11 | 10 | 7 | 20 | 18 | –
16 | CC(=O)C1=C(C)Nc2ccccc2SC1c1ccccc1[N+](=O)[O-] (stereo unspecified) | – | inactive | inactive | inactive | – | 16 | 7 | 11 | 10 | 9 | 12 | 8 | 13 | 11 | –
17 | CC(=O)C1=C(C)Nc2cc(Cl)ccc2SC1c1ccccc1[N+](=O)[O-] (stereo unspecified) | – | inactive | inactive | inactive | inactive | – | 7 | 7 | 8 | 8 | 8 | 7 | – | – | inhibition zone (IZ) (Candida albicans [1]): inactive; inhibition zone (IZ) (Candida albicans [11]): inactive
18 | CCOC(=O)C1=C(C)Nc2ccccc2SC1c1ccccc1Cl (stereo unspecified) | inactive | inactive | inactive | inactive | inactive | – | – | – | – | – | – | – | – | – | inhibition zone (IZ) (Candida albicans [1]): inactive; inhibition zone (IZ) (Staphylococcus aureus [4]): inactive; inhibition zone (IZ) [5]: inactive; inhibition zone (IZ) [6]: inactive; inhibition zone (IZ) (Staphylococcus aureus [8]): inactive; inhibition zone (IZ) (Staphylococcus aureus [9]): inactive; inhibition zone (IZ) (Candida albicans [11]): inactive
